Data taken from ChEMBL document CHEMBL1140721, “Development of potent purine-derived nitrile inhibitors of the trypanosomal protease TbcatB” (J Med Chem, 2008).

Columns and labels:
[1] = target: Cathepsin B (Homo sapiens, UniProt P07858); assay: Inhibition of human liver cathepsin B
Outline: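 Human liver enzyme at 0.56 ng/mL final in sodium acetate pH 5.5 buffer with 4 mM DTT, 0.01% Triton X-100, 0.5 mM EDTA. 20 min room-temperature preincubation with inhibitor, then Z-Arg-Arg-AMC (10 µM final). Quadruplicate. Sigmoidal IC50 fit.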

[2] = target: T1, Cathepsin B-like cysteine protease (Trypanosoma brucei, UniProt Q6R7Z5); assay: Inhibition of Trypanosoma brucei cathepsin B-like cysteine protease
T1 sequence (Q6R7Z5 whole entry): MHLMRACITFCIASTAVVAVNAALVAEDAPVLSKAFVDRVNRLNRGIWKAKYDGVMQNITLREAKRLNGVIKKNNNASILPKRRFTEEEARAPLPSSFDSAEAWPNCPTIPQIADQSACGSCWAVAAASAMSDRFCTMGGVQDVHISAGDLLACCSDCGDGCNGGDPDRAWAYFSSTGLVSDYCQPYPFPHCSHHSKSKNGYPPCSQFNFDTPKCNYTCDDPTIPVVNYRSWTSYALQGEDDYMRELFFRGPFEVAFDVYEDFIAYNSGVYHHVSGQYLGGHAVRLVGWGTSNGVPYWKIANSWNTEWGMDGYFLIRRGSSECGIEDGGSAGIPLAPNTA
Outline: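 Recombinant TbcatB zymogen expressed in Pichia pastoris, purified by HIC and anion exchange, titrated with CA074; 35 nM final. Inhibitor preincubated 20 min at room temperature, then Z-Phe-Arg-AMC (10 µM final). Initial rate from fluorescence (ex 350/em 460 nm) over 10 min. Triplicate. Sigmoidal IC50 fit.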

[3] = system: Trypanosoma brucei; assay: Antitrypanosomal activity against Trypanosoma brucei; type: functional, organism-based
Outline: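 Culture-adapted bloodstream T. brucei grown in HMI-9 with pen/strep, 10% heat-inactivated FBS and 10% Serum Plus at 37 °C, 5% CO2, diluted to 1 × 10^4 cells/mL. Inhibitor added from DMSO, 48 h at 37 °C, then 1 h room-temperature equilibration. Cell Titer Glo luminescence read after 8 min. Quadruplicate. IC50 by curve fitting. Values shift up to 10-fold with FBS lot.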

[4] = target: Procathepsin L (Homo sapiens, UniProt P07711); assay: Inhibition of human liver cathepsin L
Outline: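 Inhibitor preincubated 20 min at room temperature before Z-Phe-Arg-AMC (10 µM final). Initial rate from fluorescence (ex 350/em 460 nm) over 10 min. Quadruplicate. Sigmoidal IC50 fit.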

Chain of Procathepsin L (P07711 whole entry): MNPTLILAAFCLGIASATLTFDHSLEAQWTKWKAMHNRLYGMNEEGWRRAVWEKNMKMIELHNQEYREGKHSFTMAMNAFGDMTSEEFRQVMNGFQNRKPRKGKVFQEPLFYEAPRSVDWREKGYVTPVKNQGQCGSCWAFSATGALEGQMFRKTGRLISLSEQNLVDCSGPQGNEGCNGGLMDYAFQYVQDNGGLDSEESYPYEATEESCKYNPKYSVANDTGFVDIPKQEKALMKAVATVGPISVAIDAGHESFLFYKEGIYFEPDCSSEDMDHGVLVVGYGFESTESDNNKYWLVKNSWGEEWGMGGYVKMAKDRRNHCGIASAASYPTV

SMILES	IC50 [1] [µM]	IC50 [2] [µM]	IC50 [3] [µM]	IC50 [4] [µM]	EC50 [3] [µM]
N#Cc1nc(NCc2ccc(F)cc2)c2ncn(Cc3ccccc3)c2n1	> 30	3.3	0.9	13.5	–
Cc1ccc(CNc2nc(C#N)nc3c2ncn3Cc2ccccc2)cc1	> 30	> 25	–	12.9	0.56
COc1ccc(Cn2cnc3c(NCc4ccc(Cl)cc4)nc(C#N)nc32)cc1	> 30	23	0.27	> 30	–
CCCCCCNc1nc(C#N)nc2c1ncn2C1CCCC1	> 30	> 25	1.5	28.4	–
CCCCCCNc1nc(C#N)nc2c1ncn2Cc1ccccc1	> 30	> 25	0.7	> 30	–
CCCCn1cnc2c(NC(C)c3ccccc3)nc(C#N)nc21 (configuration not stated)	> 30	> 25	1.5	9.4	–
N#Cc1nc(NC2CCCCC2)c2ncn(C3CCCCC3)c2n1	23.6	8.3	1.4	3.3	–
CC(Nc1nc(C#N)nc2c1ncn2C1CCCC1)c1ccccc1 (configuration not stated)	> 30	> 25	3.4	11.8	–
COc1ccc(CNc2nc(C#N)nc3c2ncn3C2CCCC2)cc1	> 30	7	0.8	4	–
CCCCn1cnc2c(NCc3cccc(C)c3)nc(C#N)nc21	> 30	11	0.27	3.91	–
Cc1cccc(CNc2nc(C#N)nc3c2ncn3CC2CCCCC2)c1	> 30	> 25	2.2	> 30	–
N#Cc1nc(NCc2ccc(F)cc2)c2ncn(CCCCO)c2n1	> 30	18	0.8	6.68	–
N#Cc1nc(NCc2ccccc2)c2ncn(Cc3cccc(C(F)(F)F)c3)c2n1	> 30	2.8	0.26	> 30	–
N#Cc1nc(NCc2ccc(Cl)cc2)c2ncn(CCCO)c2n1	–	0.57	0.31	0.61	–
N#Cc1nc(NCc2ccc(Cl)cc2)c2ncn(C3CCCC3)c2n1	> 30	19	1.2	13.5	–
N#Cc1nc(NCc2ccc(Cl)cc2)c2ncn(Cc3ccccc3)c2n1	> 30	> 25	1.5	> 30	–
N#Cc1nc(NCCc2ccccc2)c2ncn(Cc3cccnc3)c2n1	> 30	10	4.4	17.1	–
N#Cc1nc(NCCc2ccccc2)c2ncn(Cc3ccccc3)c2n1	> 30	> 25	2.4	> 30	–
CCC(C)CNc1nc(C#N)nc2c1ncn2C1CCCC1 (configuration not stated)	> 30	14	1.1	2.38	–
N#Cc1nc(NCc2ccc(Cl)c(Cl)c2)c2ncn(CCCO)c2n1	–	0.27	0.11	0.3	–
N#Cc1nc(NCc2ccc(Cl)c(Cl)c2)c2ncn(CC(O)CO)c2n1 (configuration not stated)	> 30	1.2	0.45	0.42	–
COCCCn1cnc2c(NCc3ccc(Cl)c(Cl)c3)nc(C#N)nc21	> 30	2.5	0.15	0.78	–
COC(CCn1cnc2c(NCc3ccc(Cl)c(Cl)c3)nc(C#N)nc21)OC	> 30	3.4	0.22	0.5	–
CCCCn1cnc2c(NCc3ccc(Br)cc3)nc(C#N)nc21	> 30	8.4	0.54	9.62	–
N#Cc1nc(NCc2ccc(Br)cc2)c2ncn(CCCc3ccccc3)c2n1	> 30	> 25	0.42	> 30	–
CCCCn1cnc2c(NCc3ccc(Cl)c(Cl)c3)nc(C#N)nc21	> 30	4.1	0.18	1.82	–
CCCCn1cnc2c(NCc3ccccc3)nc(C#N)nc21	> 30	14	1.7	4.38	–
CCCCn1cnc2c(NCc3ccc(Cl)cc3)nc(C#N)nc21	> 30	10	0.85	5.06	–

SMILES	IC50 [1] [µM]	IC50 [2] [µM]	IC50 [3] [µM]	IC50 [4] [µM]	EC50 [3] [µM]
COc1ccc(CNc2nc(C#N)nc3c2ncn3Cc2ccccc2)cc1	> 30	4.5	–	8.05	1
Cc1ccc(CNc2nc(C#N)nc3c2ncn3CCCO)cc1	7.69	4.2	–	1.17	0.9
Cc1cccc(CNc2nc(C#N)nc3c2ncn3C2CCCC2)c1	> 30	> 25	1.1	10.5	–
N#Cc1nc(NCc2ccc(Cl)cc2)c2ncn(Cc3cccnc3)c2n1	> 30	> 25	0.5	> 30	–
N#Cc1nc(NCc2ccc(Cl)cc2)c2ncn(CCCCO)c2n1	–	4.8	0.6	4.15	–
N#Cc1nc(NCc2ccc(Cl)cc2)c2ncn(CC3CCCCC3)c2n1	> 30	> 25	> 10	> 30	–
CCCCn1cnc2c(NCCc3ccccc3)nc(C#N)nc21	> 30	16	1.5	17.1	–
COc1ccc(Cn2cnc3c(NCc4ccccc4)nc(C#N)nc32)cc1	> 30	11	–	26.9	0.4
CCCCn1cnc2c(NCc3ccc(F)cc3)nc(C#N)nc21	> 30	7.1	0.7	6.84	–
N#Cc1nc(NC2CCCCC2)c2ncn(Cc3ccccc3)c2n1	17.7	2.3	0.33	3.79	–
CCCCCCNc1nc(C#N)nc2c1ncn2CC1CCCCC1	> 30	> 25	3.6	> 30	–
CC(Nc1nc(C#N)nc2c1ncn2Cc1ccccc1)c1ccccc1 (configuration not stated)	> 30	> 25	1.3	> 30	–
CCCCn1cnc2c(NCc3ccc(OC)cc3)nc(C#N)nc21	> 30	6	–	2.28	0.39
CCCCn1cnc2c(NCc3ccc(C)cc3)nc(C#N)nc21	> 30	> 25	–	5.86	0.55
N#Cc1nc(NCc2ccccc2)c2ncn(CCCO)c2n1	–	12	–	2.27	2.9
Cc1cccc(CNc2nc(C#N)nc3c2ncn3Cc2ccccc2)c1	> 30	3.3	0.48	10.5	–
N#Cc1nc(NCc2ccccc2)c2ncn(C3CCCC3)c2n1	> 30	> 25	1.7	13.4	–
N#Cc1nc(NCc2ccccc2)c2ncn(Cc3ccccc3)c2n1	> 30	6	2	12.2	–
N#Cc1nc(NCc2ccc(Cl)cc2)c2ncn(Cc3cccc(C(F)(F)F)c3)c2n1	> 30	> 25	0.34	> 30	–
N#Cc1nc(NCc2ccc(Cl)c(Cl)c2)c2ncn(CCCCCO)c2n1	> 30	0.93	0.06	0.8	–
COCOCCn1cnc2c(NCc3ccc(Cl)c(Cl)c3)nc(C#N)nc21	> 30	0.8	0.32	0.87	–
N#Cc1nc(NCc2ccc(Cl)c(Cl)c2)c2ncn(CCO)c2n1	> 30	1.4	0.6	0.3	–
N#Cc1nc(NCc2ccc(Cl)c(Cl)c2)c2ncn(Cc3ccccc3)c2n1	> 30	15	–	14.9	0.26
N#Cc1nc(NCc2ccccc2)c2ncn(CC3CCCCO3)c2n1 (configuration not stated)	> 30	11	–	10.8	0.24
N#Cc1nc(NCc2ccc(Br)cc2)c2ncn(Cc3ccccc3)c2n1	> 30	> 25	1.1	28.9	–
N=C(N)c1ccc(/N=N/Nc2ccc(C(=N)N)cc2)cc1 [DIMINAZENE]	> 30	–	0.02	–	–
Cc1ccc(C(=O)Nc2ccc(S(=O)(=O)O)c3cc(S(=O)(=O)O)cc(S(=O)(=O)O)c23)cc1NC(=O)c1cccc(NC(=O)Nc2cccc(C(=O)Nc3cc(C(=O)Nc4ccc(S(=O)(=O)O)c5cc(S(=O)(=O)O)cc(S(=O)(=O)O)c45)ccc3C)c2)c1 [SURAMIN]	> 30	–	0.13	–	–
